Source: ChEMBL document CHEMBL1142544 (J Med Chem, 2008)
The source made the active and inactive calls. The rule behind the calls is not given here.

Assays:
[1] = biological target: T1, Farnesyl pyrophosphate synthase (Homo sapiens, UniProt P14324); test: Inhibition of human FPP synthase expressed in Escherichia coli BL21 (DE3)
T1 sequence (P14324 whole entry): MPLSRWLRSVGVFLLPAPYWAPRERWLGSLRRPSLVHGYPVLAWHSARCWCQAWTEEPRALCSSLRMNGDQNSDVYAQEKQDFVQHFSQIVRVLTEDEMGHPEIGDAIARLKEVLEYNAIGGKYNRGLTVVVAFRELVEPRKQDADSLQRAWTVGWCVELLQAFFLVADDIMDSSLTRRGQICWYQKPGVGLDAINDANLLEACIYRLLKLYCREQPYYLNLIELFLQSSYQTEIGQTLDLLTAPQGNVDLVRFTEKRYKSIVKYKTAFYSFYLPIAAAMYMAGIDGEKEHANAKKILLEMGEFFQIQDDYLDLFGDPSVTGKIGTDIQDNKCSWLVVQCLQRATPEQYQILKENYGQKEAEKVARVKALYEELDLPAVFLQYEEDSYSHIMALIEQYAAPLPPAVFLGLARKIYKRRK

[2] = Stimulation of human Vgamma9Vdelta2 T lymphocytes assessed as gamma delta expansion factor after 7 days; assay type: functional
[3] = Cytotoxicity against human CFU-GM cells at 100 uM after 7 days
[4] = system: BT-549; test: Antitumor activity against human BT-549 cells xenografted SCID mouse assessed as survival time prolongation at 2 ug, ip
[5] = system: HuT78; test: Induction of apoptosis in human HUT78 cells at 100 uM by flow cytometry; assay type: functional
Summary of the method: (§1)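 Tumor cells were exposed to 100 µM compound. Cells (1 × 10⁶) were washed in PBS, pelleted at 200g for 5 min, and stained with FITC-annexin V plus propidium iodide for 15 min at 20 °C. The percentage of annexin-V-positive cells was measured by flow cytometry.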

[6] = system: BT-549; test: Antitumor activity against human BT-549 cells xenografted SCID mouse co-transfected with human gamma delta T lymphocytes assessed as survival time prolongation at 5 ug, ip coadministered with human recombinant IL2; assay type: functional, organism-based
Summary of the method: (§2)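 SCID mice were conditioned by irradiation and anti-asialo-GM1 monoclonal antibody. On day 0 they received a single ip injection of BT549 breast cancer cells (2 × 10⁶/mouse). Drug was given ip (2 µg or 5 µg) with the tumor cells, alone or with ip human rIL-2 (300 ng). Where indicated, purified human γδ T cells (2 × 10⁷/mouse) were added. Cells and drug were reinjected every 15 days, with IL-2 on the same day and days 3 and 6 after. Read-out was mean survival time in days.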

[7] = system: K562; test: Induction of apoptosis in human K-562 cells expressing Bcr-Abl at <50 uM by flow cytometry; assay type: functional, cell-based
[8] = system: CCRF-CEM; test: Induction of apoptosis in human CCRF-CEM cells at 100 uM by flow cytometry; assay type: functional; summary of the method: as §1
[9] = system: K562; test: Induction of apoptosis in human K-562 cells expressing Bcr-Abl at 100 uM by flow cytometry; assay type: functional; summary of the method: as §1
[10] = system: BT-549; test: Antitumor activity against human BT-549 cells xenografted SCID mouse assessed as survival time prolongation at 2 ug, ip; assay type: functional, cell-based; summary of the method: as §2
[11] = system: BT-549; test: Antitumor activity against human BT-549 cells xenografted SCID mouse co-transfected with human gamma delta T lymphocytes assessed as survival time prolongation at 5 ug, ip; assay type: functional, cell-based; summary of the method: as §2
[12] = system: BT-549; test: Antitumor activity against human BT-549 cells xenografted SCID mouse co-transfected with human gamma delta T lymphocytes assessed as survival time prolongation at 2 ug, ip coadministered with human recombinant IL2; assay type: functional, organism-based; summary of the method: as §2
[13] = Induction of apoptosis in human CEM-VBL300 cells expressing p-glycoprotein at 100 uM by flow cytometry; assay type: functional; summary of the method: as §1
[14] = system: BT-549; test: Antitumor activity against human BT-549 cells xenografted SCID mouse co-transfected with human gamma delta T lymphocytes assessed as survival time prolongation at 2 ug, ip; assay type: functional, cell-based
Summary of the method: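 SCID mice conditioned by irradiation plus anti-asialo-GM1 antibody; day 0 single i.p. BT549 (2 × 10⁶/mouse) with concomitant i.p. drug (2 µg), ± rIL-2 (300 ng), plus highly purified human γδ T cells (2 × 10⁷/mouse). γδ T cells and drug re-injected every 15 days; rIL-2 the same day and 3 and 6 days after each. Read-out: mean survival time (days).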

O=P(O)(O)C(Cn1cnc2c(Cl)ncnc21)P(=O)(O)O
IC50 [1]: 0.883 µM | Activity [2]: 0.1 µM

O=P(O)(O)C(Cn1cccn1)P(=O)(O)O
IC50 [1]: 3.07 µM | Activity [2]: >10 µM

O=P(O)(O)C(CSc1ncc[nH]1)P(=O)(O)O
IC50 [1]: 0.0281 µM | Activity [2]: >10 µM

O=P(O)(O)C(Cn1cnc2cncnc21)P(=O)(O)O
IC50 [1]: 0.388 µM | Activity [2]: 0.2 µM

O.O=P(O)(O)C(O)(Cn1ccnc1)P(=O)(O)O [ZOLEDRONIC ACID]
Activity [3]: 18% | Activity [4]: inactive | Activity [5]: 24% | Activity [6]: Active | Activity [7]: inactive | Activity [8]: 20% | Activity [9]: 16% | Activity [10]: inactive | Activity [11]: inactive | Activity [2]: 0.1 µM | Activity [12]: Active | Activity [13]: 22%

O=P(O)(O)C(Cn1cnc2ccccc21)P(=O)(O)O
IC50 [1]: 0.0161 µM | Activity [2]: 1 µM

O=P(O)(O)C(Cn1ccnc1)P(=O)(O)O
Activity [3]: 15% | Activity [4]: inactive | Activity [5]: 40% | Activity [14]: Active | Activity [7]: inactive | Activity [8]: 22% | Activity [9]: 15% | Activity [10]: inactive | Activity [2]: 0.001 µM | Activity [13]: 37%
